In ChEMBL document CHEMBL1126152, “Fluoronaphthyridines as antibacterial agents. 4. Synthesis and structure-activity relationships of 5-substituted-6-fluoro-7-(cycloalkylamino)-1,4-dihydro-4-oxo-1,8- naphthyridine-3-carboxylic acids” (J Med Chem, 1992):
In brackets after ≈: the same amount, converted by molar mass. Several values for one entry are separate records, joined by “and”; a condition that tells them apart may be missing. Identical values can stand only once.

What was measured:
Escherichia coli [1] = test: In vitro for antibacterial activity against Escherichia coli; assay type: functional
Outline: (§1)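 MIC by serial 2-fold broth dilution in nutrient broth with an inoculum of 10^6 CFU/mL. Compound range was 0.0005–250 μg/mL. Plates were incubated 18 h at 37 °C. MIC was taken as the lowest concentration preventing visible growth.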

in vivo [2] = details: mouse, plasma, T1/2
Escherichia coli [3] = test: Compound was tested for […] against Escherichia coli A 15119 after oral administration of drug in mice, value in the parenthesis indicates 95% confidence limits; assay type: functional; details: read-out: PD50
Outline: (§2)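 Mouse protection test against systemic infection. Compound was dissolved in sterile water and given orally to female OF1-strain Swiss mice weighing 18–25 g, with five mice per group.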

[4] = Lethal dose was determined in OF1-strain female Swiss mice after oral administration of the drug; details: mouse, in vivo
Enterococcus faecalis = test: In vitro for antibacterial activity against Enterococcus faecalis; assay type: functional; outline: as §1
Bacteroides fragilis = test: In vitro for antibacterial activity against […].; assay type: functional; outline: as §1
[5] = (§3) Solubility was measured at PH - 7.2 buffer
in vivo [6] = details: mouse, plasma
Morganella morganii = test: In vitro for antibacterial activity against Morganella morganii; assay type: functional; outline: as §1
[7] = Lethal dose was determined in OF1-strain female Swiss mice after intra venous administration of the drug; details: mouse, in vivo, iv
Enterobacter cloacae = test: In vitro for antibacterial activity against Enterobacter cloacae; assay type: functional
Streptococcus pneumoniae [8] = test: Antibacterial activity against Streptococcus pneumoniae; assay type: functional
Pseudomonas aeruginosa [9] = test: Compound was tested for […] against Pseudomonas aeruginosa A 9843 after oral administration of drug in mice, value in the parenthesis indicates 95% confidence limits; assay type: functional; details: read-out: PD50; outline: as §2
Serratia marcescens = test: In vitro for antibacterial activity against Serratia marcescens; assay type: functional; outline: as §1
Staphylococcus aureus [10] = test: Antibacterial activity against Staphylococcus aureus; assay type: functional
Mus musculus [11] = organism: Mus musculus; details: in vivo
Klebsiella pneumoniae = test: In vitro for antibacterial activity against Klebsiella pneumoniae; assay type: functional; outline: as §1
Staphylococcus aureus [12] = test: animal or person; assay type: functional; details: in Mus musculus, po, read-out: PD50
[13] = % dose recovered in mouse urine; details: % recovery
Pseudomonas aeruginosa [14] = test: In vitro for antibacterial activity against Pseudomonas aeruginosa; assay type: functional; outline: as §1
Proteus mirabilis = test: In vitro for antibacterial activity against Proteus mirabilis; assay type: functional; outline: as §1
Streptococcus pneumoniae [15] = test: Compound was tested for efficacy on systemic infection against Streptococcus pneumoniae A 9585 after oral administration of drug in mice, value in the parenthesis indicates 95% confidence limits
[16] = Partition coefficient (logD); details: octanol/water
Pseudomonas aeruginosa [17] = test: animal or person; assay type: functional; details: in Mus musculus, po, read-out: PD50
[18] = as §3; assay type: physicochemical
Outline: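 Excess solid was shaken overnight at 22 °C in pH 7.2 buffer for injection, then filtered. The diluted filtrate was assayed by HPLC with UV detection.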

Streptococcus pneumoniae [19] = test: animal or person; assay type: functional; details: in Mus musculus, po, read-out: PD50
Escherichia coli [20] = test: Compound was tested for […] against Escherichia coli A 15119 after oral administration of drug in mice; assay type: functional; details: read-out: PD50; outline: as §2
Pseudomonas aeruginosa [21] = test: Compound was tested for […] against Pseudomonas aeruginosa A 9843 after oral administration of drug in mice,; assay type: functional; details: read-out: PD50; outline: as §2
Staphylococcus [22] = test: Compound was tested for […] against Staphylococcus aureus A 15090 after oral administration of drug in mice; assay type: functional; details: read-out: PD50; outline: as §2
[23] = Max plasma concentration was measured by 40 mg/kg dose of peroral administration.; assay type: ADME, organism-based; parameters: dose 40 mg/kg, route oral; details: po
Outline: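 Mice were dosed orally at 40 mg/kg, and compound levels were measured in blood. Values came from duplicate or triplicate experiments and are stated as accurate to ±50%.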

Mus musculus [24] = organism: Mus musculus; details: in vivo; remark: listed apart in the source
Staphylococcus [25] = test: Compound was tested for […] against Staphylococcus aureus A 15090 after oral administration of drug in value in the parenthesis indicates 95% confidence limits; assay type: functional; details: read-out: PD50; outline: as §2

| Structure (SMILES) | MIC (Escherichia coli [1]) | half-life (in vivo [2]) | LD50 [4] | MIC (Enterococcus faecalis) | MIC (Bacteroides fragilis) | solubility [5] | Cmax (in vivo [6]) | MIC (Morganella morganii) | MIC (Enterobacter cloacae) | MIC (Streptococcus pneumoniae [8]) | MIC (Serratia marcescens) | MIC (Staphylococcus aureus [10]) | MIC (Klebsiella pneumoniae) | ED50 (Staphylococcus aureus [12]) | dose excreted [13] | MIC (Pseudomonas aeruginosa [14]) | MIC (Proteus mirabilis) | logD [16] | ED50 (Pseudomonas aeruginosa [17]) | ED50 (Streptococcus pneumoniae [19]) | further results |
| --- | --- | --- | --- | --- | --- | --- | --- | --- | --- | --- | --- | --- | --- | --- | --- | --- | --- | --- | --- | --- | --- |
| CC(C)(C)n1cc(C(=O)O)c(=O)c2cc(F)c(N3CC4CC3CN4)nc21 (stereo not given) | 0.008 µg/mL (≈ 0.0222 µM) | 1.6 h | 5000 mg/kg | 0.5 µg/mL (≈ 1.39 µM) | 4 µg/mL (≈ 11.1 µM) | 80 µg/mL (≈ 222 µM) | 10000 ng/mL | 0.06 µg/mL (≈ 0.166 µM) | 0.02 µg/mL (≈ 0.0555 µM) | 0.13 µg/mL (≈ 0.361 µM) | 0.06 µg/mL (≈ 0.166 µM) | 0.003 µg/mL (≈ 0.00832 µM) | 0.02 µg/mL (≈ 0.0555 µM) | 1.6 mg/kg | 34% | 0.25 µg/mL (≈ 0.694 µM) | 0.06 µg/mL (≈ 0.166 µM) | – | – | – | ED50 (Escherichia coli [3]): 1.8 mg/kg; LD50 [7]: 303 mg/kg; ED50 (Pseudomonas aeruginosa [9]): 4.7 mg/kg; T1/2 (Mus musculus [11]): 1.58 h; PD50 (Streptococcus pneumoniae [15]): 29.7 mg/kg |
| Cc1c(F)c(N2CC3CC2CN3)nc2c1c(=O)c(C(=O)O)cn2-c1ccc(F)cc1F (stereo not given) | 0.008 µg/mL (≈ 0.0186 µM) | 2.38 h | – | 0.13 µg/mL (≈ 0.302 µM) | 4 µg/mL (≈ 9.29 µM) | 50 µg/mL (≈ 116 µM) | 20000 ng/mL | 0.13 µg/mL (≈ 0.302 µM) | 0.03 µg/mL (≈ 0.0697 µM) | 0.06 µg/mL (≈ 0.139 µM) | 0.13 µg/mL (≈ 0.302 µM) | 0.008 µg/mL (≈ 0.0186 µM) | 0.06 µg/mL (≈ 0.139 µM) | 0.7 mg/kg | 11% | 0.5 µg/mL (≈ 1.16 µM) | 0.06 µg/mL (≈ 0.139 µM) | 0.59 | 1.6 mg/kg | – | T1/2 (Mus musculus [11]): 2.08 h |
| CCn1cc(C(=O)O)c(=O)c2c(C)c(F)c(N3CC[C@H](N)C3)nc21 | 0.002 µg/mL (≈ 0.00598 µM) | – | – | 2 µg/mL (≈ 5.98 µM) | – | – | – | 0.03 µg/mL (≈ 0.0897 µM) | 0.008 µg/mL (≈ 0.0239 µM) | 0.5 µg/mL (≈ 1.5 µM) | 0.13 µg/mL (≈ 0.389 µM) | 0.016 µg/mL (≈ 0.0479 µM) | 0.016 µg/mL (≈ 0.0479 µM) | – | – | 1 µg/mL (≈ 2.99 µM) | 0.13 µg/mL (≈ 0.389 µM) | – | – | – | solubility [18]: 30 µg/mL (≈ 89.7 µM) |
| Cc1c(F)c(N2CC[C@H](N)C2)nc2c1c(=O)c(C(=O)O)cn2C1CC1 | 0.002 µg/mL (≈ 0.00577 µM) | – | 2500 mg/kg | 0.13 µg/mL (≈ 0.375 µM) | 0.25 µg/mL (≈ 0.722 µM) | 70 µg/mL (≈ 202 µM) | – | 0.016 µg/mL (≈ 0.0462 µM) | 0.002 µg/mL (≈ 0.00577 µM) | 0.13 µg/mL (≈ 0.375 µM) | 0.004 µg/mL (≈ 0.0115 µM) | 0.004 µg/mL (≈ 0.0115 µM) | 0.004 µg/mL (≈ 0.0115 µM) | 5.5 mg/kg | – | 0.25 µg/mL (≈ 0.722 µM) | 0.008 µg/mL (≈ 0.0231 µM) | 0.78 | – | 19 mg/kg | ED50 (Escherichia coli [20]): 1.8 mg/kg; LD50 [7]: 56 mg/kg; ED50 (Pseudomonas aeruginosa [21]): 2.8 mg/kg |
| Cc1c(F)c(N2CCNCC2)nc2c1c(=O)c(C(=O)O)cn2C1CC1 | 0.008 µg/mL (≈ 0.0231 µM) | – | – | 1 µg/mL (≈ 2.89 µM) | 32 µg/mL (≈ 92.4 µM) | – | – | 0.06 µg/mL (≈ 0.173 µM) | 0.03 µg/mL (≈ 0.0866 µM) | 1 µg/mL (≈ 2.89 µM) | 0.13 µg/mL (≈ 0.375 µM) | 0.03 µg/mL (≈ 0.0866 µM) | 0.02 µg/mL (≈ 0.0577 µM) | – | 12% | 0.5 µg/mL (≈ 1.44 µM) | 0.13 µg/mL (≈ 0.375 µM) | – | 5.6 mg/kg | > 50 mg/kg | ED50 (Staphylococcus [22]): 9.6 mg/kg; ED50 (Escherichia coli [20]): 1.2 mg/kg; T1/2 (Mus musculus [11]): 2.73 h and 1.23 h |
| Cc1c(F)c(N2CC[C@H](N)C2)nc2c1c(=O)c(C(=O)O)cn2C(C)(C)C | 0.004 µg/mL (≈ 0.011 µM) | 2.83 h | – | 0.13 µg/mL (≈ 0.359 µM) | 4 µg/mL (≈ 11 µM) | 570 µg/mL (≈ 1570 µM) | 7000 ng/mL | 0.06 µg/mL (≈ 0.166 µM) | 0.03 µg/mL (≈ 0.0828 µM) | 0.25 µg/mL (≈ 0.69 µM) | 0.13 µg/mL (≈ 0.359 µM) | 0.004 µg/mL (≈ 0.011 µM) | 0.03 µg/mL (≈ 0.0828 µM) | – | 7% | 1 µg/mL (≈ 2.76 µM) | 0.06 µg/mL (≈ 0.166 µM) | 1.14 | 25 mg/kg | > 25 mg/kg | ED50 (Staphylococcus [22]): 4.1 mg/kg; Cmax [23]: 7000 ng/mL |
| Cc1c(F)c(N2CC3CC2CN3)nc2c1c(=O)c(C(=O)O)cn2C(C)(C)C (stereo not given) | 0.03 µg/mL (≈ 0.0801 µM) | 3.1 h | – | 0.5 µg/mL (≈ 1.34 µM) | 32 µg/mL (≈ 85.5 µM) | – | 22000 ng/mL | 0.13 µg/mL (≈ 0.347 µM) | 0.13 µg/mL (≈ 0.347 µM) | 0.25 µg/mL (≈ 0.668 µM) | 0.13 µg/mL (≈ 0.347 µM) | 0.02 µg/mL (≈ 0.0534 µM) | 0.06 µg/mL (≈ 0.16 µM) | – | 12% | 2 µg/mL (≈ 5.34 µM) | 0.25 µg/mL (≈ 0.668 µM) | – | – | – | AUC (Mus musculus [24]): 74000 ng·h/mL; ED50 (Pseudomonas aeruginosa [9]): 4.1 mg/kg; ED50 (Staphylococcus [25]): 12.5 mg/kg |
| CN[C@H]1CCN(c2nc3c(c(C)c2F)c(=O)c(C(=O)O)cn3-c2ccc(F)cc2F)C1 | 0.016 µg/mL (≈ 0.037 µM) | – | 2500 mg/kg | 0.25 µg/mL (≈ 0.578 µM) | 2 µg/mL (≈ 4.63 µM) | 10 µg/mL (≈ 23.1 µM) | – | 0.06 µg/mL (≈ 0.139 µM) | 0.03 µg/mL (≈ 0.0694 µM) | 0.06 µg/mL (≈ 0.139 µM) | 0.25 µg/mL (≈ 0.578 µM) | 0.008 µg/mL (≈ 0.0185 µM) | 0.016 µg/mL (≈ 0.037 µM) | 1.8 mg/kg | – | 1 µg/mL (≈ 2.31 µM) | 0.13 µg/mL (≈ 0.301 µM) | 1.38 | 1.8 mg/kg | 4.1 mg/kg | AUC (Mus musculus [24]): 32000 ng·h/mL; ED50 (Escherichia coli [20]): 2.7 mg/kg; LD50 [7]: 94 mg/kg |
